Calls of active or inactive are those of the source. The calls are words filed in the database; no cut-off is given here. Some results are limits rather than exact numbers.

As usually defined, the inhibition is the relative decrease from the control value, in per cent. A low value points to a response near the control. Broadly, the inhibition in vivo is the change of the read-out against control, counted positive when it falls. A high value points to strong suppression.

The target in data set [1] is T1, Amine oxidase [flavin-containing] A (Rattus norvegicus, UniProt P21396).
T1 sequence (P21396 whole entry): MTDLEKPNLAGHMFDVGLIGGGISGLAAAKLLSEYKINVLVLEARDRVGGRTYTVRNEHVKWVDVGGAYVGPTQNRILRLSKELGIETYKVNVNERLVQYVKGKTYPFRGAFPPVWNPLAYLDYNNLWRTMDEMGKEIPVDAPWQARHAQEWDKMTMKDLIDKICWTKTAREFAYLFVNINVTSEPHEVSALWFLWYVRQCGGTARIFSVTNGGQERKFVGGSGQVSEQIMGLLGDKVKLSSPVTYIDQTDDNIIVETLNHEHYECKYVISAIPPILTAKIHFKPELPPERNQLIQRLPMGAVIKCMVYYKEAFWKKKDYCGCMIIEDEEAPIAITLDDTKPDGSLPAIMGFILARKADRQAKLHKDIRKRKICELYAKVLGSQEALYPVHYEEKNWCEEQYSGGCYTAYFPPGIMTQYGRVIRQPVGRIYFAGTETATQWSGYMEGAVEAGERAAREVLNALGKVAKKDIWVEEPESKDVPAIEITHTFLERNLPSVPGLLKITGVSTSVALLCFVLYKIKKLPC
Put plainly: Inhibition of rat brain monoamine oxidase A.

For data set [2], the target named is 4-aminobutyrate aminotransferase, mitochondrial (Homo sapiens) (UniProt P80404). Nature of the data set: Inhibition of GABA-transaminase at 10 uM. Summed up: (§1)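 In vitro screen: GABASE incubated with compound in incubation buffer, with GABA-T activity read by a modified colorimetric method.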
For data set [3] the target is unchanged. Nature of the data set: Inhibition of GABA-transaminase at 100 uM. In short, it runs like this:
as §1

Data set [4] has as its system Rattus norvegicus. Put plainly: Ex vivo increase in brain glycine level in Sprague-Dawley rat whole brain at 38.5 mg/kg, ip after 3 hrs relative to control. It counts as functional. More on the design: dose 38.5 mg/kg. Summed up: (§2)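 Male rats (~300 g) dosed i.p. in corn oil vehicle, killed by decapitation 3, 6 or 12 h later. Whole brains were flash-frozen, homogenized in 5 volumes ice-cold water, extracted with ice-cold methanol and centrifuged. Amino acids were derivatized with OPA/isobutyryl-L-cysteine and measured by HPLC-fluorescence on a C18 column at 30 °C. Values are % of vehicle control, N = 3–5 per group.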

Data set [5] concerns Rattus norvegicus. Nature of the data set: Ex vivo increase in brain glycine level in Sprague-Dawley rat whole brain at 38.5 mg/kg, ip after 6 hrs relative to control. It counts as functional. Conditions: route intraperitoneal. In short, it runs like this: as §2
For data set [6], the system named is Rattus norvegicus. Put plainly: Ex vivo inhibition of GABA-transaminase in Sprague-Dawley rat whole brain at 30 mg/kg, ip after 6 hrs relative to control. It counts as functional. Conditions: route intraperitoneal. In short, it runs like this:
(§3)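 Male Sprague–Dawley rats (~300 g) dosed i.p. in corn oil, killed 3, 6 or 12 h later; whole-brain homogenate (5 volumes ice-cold water). GABA-T measured radiochemically: homogenate incubated with radiolabeled GABA in buffer containing pyridoxal phosphate, products isolated with tri-n-octylamine liquid anion exchanger, scintillation counting. Activity as % of vehicle control; N = 4–5 per group.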

The test system of data set [7] is Rattus norvegicus. Nature of the data set: Ex vivo inhibition of monoamine oxidase A in Sprague-Dawley rat whole brain at 30 mg/kg, ip. More on the design: dose 30 mg/kg. It counts as functional. Summed up:
(§4)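 Male Sprague–Dawley rats (~300 g) dosed i.p. in corn oil, killed at 3, 6 or 12 h; whole-brain water homogenate diluted in 0.2 M potassium phosphate pH 7.4. Activity as % of vehicle control; N = 3–6 per group.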

Data set [8] deals with Rattus norvegicus. Put plainly: Ex vivo inhibition of GABA-transaminase in Sprague-Dawley rat whole brain at 30 mg/kg, ip after 3 hrs relative to control. It counts as functional. Conditions: route intraperitoneal. Summed up:
as §3

In data set [9] the test system is Rattus norvegicus. Put plainly: Ex vivo increase in brain GABA level in Sprague-Dawley rat whole brain at 30 mg/kg, ip after 3 hrs relative to control. It counts as functional. Conditions: route intraperitoneal. Summed up:
(§5)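 Male Sprague–Dawley rats (~300 g) given drug i.p. in corn oil vehicle, killed by decapitation at 3, 6 or 12 h; brains flash-frozen, homogenized in 5 volumes ice-cold water. Homogenate deproteinized in ice-cold methanol, centrifuged, OPA/isobutyryl-L-cysteine derivatized; HPLC with fluorescence detection, C18 column at 30 °C. Expressed as % of vehicle control; N = 3–5 per group.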

Data set [10] concerns Rattus norvegicus. Put plainly: Ex vivo inhibition of monoamine oxidase B in Sprague-Dawley rat whole brain at 30 mg/kg, ip. It counts as functional. More on the design: dose 30 mg/kg. In short, it runs like this:
as §4

For data set [11], the system named is Rattus norvegicus. Nature of the data set: Ex vivo inhibition of GABA-transaminase in Sprague-Dawley rat whole brain at 30 mg/kg, ip after 12 hrs relative to control. It counts as functional. Conditions: route intraperitoneal. Summed up:
as §3

Data set [12] concerns Rattus norvegicus. Put plainly: Ex vivo increase in brain alanine level in Sprague-Dawley rat whole brain at 30 mg/kg, ip after 3 hrs relative to control. It counts as functional. Conditions: route intraperitoneal. In short, it runs like this:
as §5

Sequence of 4-aminobutyrate aminotransferase, mitochondrial (Homo sapiens) (P80404 whole entry): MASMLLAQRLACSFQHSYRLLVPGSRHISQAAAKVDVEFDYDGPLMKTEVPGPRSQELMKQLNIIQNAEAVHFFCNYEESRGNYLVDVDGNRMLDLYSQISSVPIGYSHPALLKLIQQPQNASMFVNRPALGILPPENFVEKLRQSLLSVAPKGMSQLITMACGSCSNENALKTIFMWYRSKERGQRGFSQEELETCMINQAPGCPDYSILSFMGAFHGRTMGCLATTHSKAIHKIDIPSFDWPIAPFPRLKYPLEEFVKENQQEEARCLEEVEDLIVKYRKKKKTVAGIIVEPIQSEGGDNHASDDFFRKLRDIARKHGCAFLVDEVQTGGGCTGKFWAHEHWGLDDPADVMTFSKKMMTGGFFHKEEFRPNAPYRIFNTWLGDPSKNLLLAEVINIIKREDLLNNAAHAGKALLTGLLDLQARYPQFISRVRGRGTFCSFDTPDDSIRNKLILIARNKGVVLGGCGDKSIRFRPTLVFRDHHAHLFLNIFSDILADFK

Take `NNCCc1ccccc1` [PHENELZINE]: in data set [1], the inhibition (INH) is more than 95%.
In the case of `C#CCN/N=C/Cc1cccc(F)c1`, the result in data set [2] and in data set [3] was inactive.
Regarding `C#CCN/N=C/Cc1ccc(F)cc1`, the result in [2] and in data set [3] was inactive.
Take `C#CCN(CC#C)/N=C/Cc1cccc(Cl)c1`: the outcome in data set [2] and in [3] was inactive.
`C#CCN/N=C/Cc1ccccc1OC`: the outcome in [2] and in [3] was inactive.
Regarding `C#CCN(CC#C)/N=C/Cc1ccccc1C(F)(F)F`, the outcome in [2] and in data set [3] was inactive.
Turning to `C#CCN(CC#C)/N=C/Cc1cccc(OC)c1`, the result in [2] and in [3] was inactive.
In the case of `C#CCN/N=C/Cc1ccccc1C`, the result in data set [2] and in [3] was inactive.
For the molecule `C#CCN/N=C/Cc1ccccc1C(F)(F)F`, the outcome in data set [2] and in data set [3] was inactive.
For `C#CCN/N=C/Cc1cccc(C)c1`, the outcome in [2] and in data set [3] was inactive.
On to `C#CCN/N=C/Cc1cccc(Cl)c1`, for which the outcome in data set [2] and in [3] was inactive.
Consider `C#CCN(CC#C)/N=C/Cc1cccc(C)c1`, for which the result in data set [2] and in data set [3] was inactive.
As for `C#CCN(CC#C)/N=C/Cc1ccccc1F`, the outcome in data set [2] and in data set [3] was inactive.
In the case of `C#CCN/N=C/Cc1ccc(Cl)cc1`, the outcome in data set [2] and in data set [3] was inactive.
Regarding `C#CCN/N=C/Cc1ccc(C)cc1`, the result in [2] and in data set [3] was inactive.
As for `C#CCN(CC#C)/N=C/Cc1cccc(C(F)(F)F)c1`, the result in data set [2] and in data set [3] was inactive.
As for `C#CCN/N=C/Cc1ccccc1Cl`, the result in data set [2] and in data set [3] was inactive.
For the molecule `C#CCN/N=C/Cc1cccc(OC)c1`, the outcome in data set [2] and in [3] was inactive.
With `C#CCN/N=C/Cc1ccc(C(F)(F)F)cc1`, the outcome in data set [2] and in [3] was inactive.
Take `C#CCN(CC#C)/N=C/Cc1ccc(OC)cc1`: the result in data set [2] and in data set [3] was inactive.
Regarding `C#CCN(CC#C)/N=C/Cc1ccccc1Cl`, the outcome in data set [2] and in data set [3] was inactive.
Turning to `C#CCN(CC#C)/N=C/Cc1ccc(C(F)(F)F)cc1`, the outcome in data set [2] and in [3] was inactive.
`C#CCN(CC#C)/N=C/Cc1ccccc1C`: the outcome in data set [2] and in [3] was inactive.
Turning to `C#CCN/N=C/Cc1ccccc1`, the outcome in data set [2] and in data set [3] was inactive. Moreover, the outcome in [4] was Active. For the same molecule, in data set [5], the Activity worked out at 216%.
On to `C#CCN/N=C/Cc1ccc(OC)cc1`, for which the result in data set [2] and in [3] was inactive.
For `C#CCN(CC#C)/N=C/Cc1ccc(Cl)cc1`, the outcome in [2] and in data set [3] was inactive.
On to `C#CCN(CC#C)/N=C/Cc1ccccc1OC`, for which the outcome in data set [2] and in [3] was inactive.
For the molecule `C#CCN/N=C/Cc1cccc(C(F)(F)F)c1`, the result in [2] and in [3] was inactive.
For `C#CCN(CC#C)/N=C/Cc1ccc(C)cc1`, the outcome in data set [2] and in data set [3] was inactive.
As for `C#CCN(CC#C)/N=C/Cc1cccc(F)c1`, the result in data set [2] and in [3] was inactive.
In the case of `C#CCN/N=C/Cc1ccccc1F`, the outcome in data set [2] and in [3] was inactive.
As to `C#CCN(CC#C)/N=C/Cc1ccc(F)cc1`, the result in data set [2] and in [3] was inactive.
In data set [2], `N/N=C\Cc1ccccc1` yielded an inhibition of 10%. Besides, the inhibition in vivo at 30 mg/kg in data set [6] came to 66%; in data set [8], 66%; in data set [11], 70%. Further, the result in data set [7] and in [10] was inactive. Moreover, the Activity is given as 418% in [9] and 489% in data set [12].

(Values after ChEMBL document CHEMBL1139405, “N-Propynyl analogs of beta-phenylethylidenehydrazines: synthesis and evaluation of effects on glycine, GABA, and monoamine oxidase” (Bioorg Med Chem, 2008).)
